According to ChEMBL document CHEMBL4811287, “Discovery of dronedarone and its analogues as NLRP3 inflammasome inhibitors with potent anti-inflammation activity” (Bioorg Med Chem Lett, 2021):
The source made the active and inactive calls. The rule behind the calls is not given here.

How the values were obtained:
[1] = target: NACHT, LRR and PYD domains-containing protein 3 (Mus musculus, UniProt Q8R4B8); test: (§1) Inhibition of NLRP3 inflammasome in LPS-primed mouse J774.A1 cells assessed as reduction in IL-1beta secretion preincubated with compound for 1 hr followed by nigericin stimulation for 1 hr by ELISA; format: cell-based
Chain of NACHT, LRR and PYD domains-containing protein 3 (Q8R4B8 whole entry, the tested form may be a part): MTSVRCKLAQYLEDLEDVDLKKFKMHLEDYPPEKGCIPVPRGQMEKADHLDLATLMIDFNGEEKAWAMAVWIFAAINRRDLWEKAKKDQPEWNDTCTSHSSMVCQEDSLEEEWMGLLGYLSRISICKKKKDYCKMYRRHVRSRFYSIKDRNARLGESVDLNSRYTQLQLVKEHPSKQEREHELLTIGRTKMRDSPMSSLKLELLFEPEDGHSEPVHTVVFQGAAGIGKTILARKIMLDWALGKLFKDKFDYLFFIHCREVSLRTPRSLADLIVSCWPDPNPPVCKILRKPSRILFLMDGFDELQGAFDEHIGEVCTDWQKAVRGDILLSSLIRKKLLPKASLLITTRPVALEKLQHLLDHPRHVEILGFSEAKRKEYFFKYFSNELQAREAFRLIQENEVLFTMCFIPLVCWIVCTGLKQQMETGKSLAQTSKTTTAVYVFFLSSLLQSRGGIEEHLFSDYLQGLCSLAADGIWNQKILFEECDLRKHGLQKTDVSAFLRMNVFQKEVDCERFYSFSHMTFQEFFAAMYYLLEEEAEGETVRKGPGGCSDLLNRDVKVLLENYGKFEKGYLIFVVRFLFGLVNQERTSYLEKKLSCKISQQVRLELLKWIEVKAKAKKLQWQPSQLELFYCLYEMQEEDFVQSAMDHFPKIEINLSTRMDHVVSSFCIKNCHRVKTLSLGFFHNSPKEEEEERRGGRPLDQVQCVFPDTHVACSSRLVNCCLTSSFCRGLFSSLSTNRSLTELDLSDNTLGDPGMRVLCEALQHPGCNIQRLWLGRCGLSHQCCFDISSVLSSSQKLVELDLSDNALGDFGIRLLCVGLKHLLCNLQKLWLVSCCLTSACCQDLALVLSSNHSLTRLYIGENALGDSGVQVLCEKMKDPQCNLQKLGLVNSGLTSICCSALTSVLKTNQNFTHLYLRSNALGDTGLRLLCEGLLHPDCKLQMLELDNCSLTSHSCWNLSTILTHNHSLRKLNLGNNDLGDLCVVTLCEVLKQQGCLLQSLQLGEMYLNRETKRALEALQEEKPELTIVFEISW
In short: (§2)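 J774A.1 murine macrophages primed with LPS, exposed to compound at indicated doses for 1 h, then stimulated with nigericin for another 1 h; IL-1β released into supernatant measured by ELISA.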

[2] = Inhibition of Cl- channel in human monocytes assessed as inhibition of ATP-induced NLRP3 inflammasome-activation mediated IL-1beta release; format: cell-based; conditions: Monocyte
[3] = Inhibition of ATP-sensitive K+ channel in LPS-activated human monocytes assessed as inhibition of NLRP3 inflammasome activation-mediated IL-1beta release; format: cell-based; conditions: Monocyte
[4] = Inhibition of K+ channel in LPS-primed mouse bone marrow derived macrophages assessed as inhibition of NLRP3 inflammasome activation-mediated IL-1beta release; format: tissue-based; conditions: BMDM
Microglia = test: Inhibition of Ca2+ channel in mouse microglial cells assessed as inhibition of Abeta-stimulated NLRP3 inflammasome activation-mediated IL-1beta release at 36 nM by ELISA; format: cell-based
Mus musculus [5] = test: Antiinflammatory activity against LPS-induced sepsis C57BL/6 mouse model assessed as decrease in serum TNF-alpha level at 100 mg/kg, ip administered as single dose prior to LPS challenge by ELISA; format: functional; conditions: C57BL/6, ip
In short: (§3)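 C57BL/6 mice given 100 mg/kg ahead of intraperitoneal LPS injection. Serum and peritoneal lavage fluid collected and cytokines (IL-1β, IL-6, TNF-α) quantified by ELISA. n = 5 per group, means ± SEM, compared against LPS-only group.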

[6] = target: NACHT, LRR and PYD domains-containing protein 3 (Mus musculus) (UniProt Q8R4B8); test: Inhibition of NLRP3 inflammasome in LPS/nigericin-stimulated mouse J774.A1 cells assessed as reduction in caspase 1 p20 level in cell supernatants by Western blot analysis; conditions: dose 1-20 µM
Chain of NACHT, LRR and PYD domains-containing protein 3 (Mus musculus) (Q8R4B8 whole entry, the tested form may be a part): as above
In short: (§4)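 LPS-primed J774A.1 cells treated with compound, then nigericin-activated; NLRP3-related proteins analysed by Western blot in cell supernatant (caspase-1 p20, IL-1β) and cell lysate.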

Mus musculus [7] = test: Antiinflammatory activity against LPS-induced sepsis C57BL/6 mouse model assessed as decrease in peritoneal fluid TNF-alpha level at 100 mg/kg, ip administered as single dose prior to LPS challenge by ELISA; format: functional, organism-based; in short: as §3
[8] = target: NACHT, LRR and PYD domains-containing protein 3 (Mus musculus) (UniProt Q8R4B8); test: Inhibition of NLRP3 inflammasome in LPS/nigericin-stimulated mouse J774.A1 cells assessed as effect on ASC expression level in cell lysates by Western blot analysis; format: subcellular; in short: as §4
J774.A1 = test: Effect on NLRP3 expression in LPS/nigericin-stimulated mouse J774.A1 cell lysates by western blot analysis; format: functional, subcellular; in short: as §4
[9] = target: NACHT, LRR and PYD domains-containing protein 3 (Mus musculus) (UniProt Q8R4B8); test: Inhibition of NLRP3 inflammasome in LPS/nigericin-stimulated mouse J774.A1 cells assessed as reduction in IL-1beta level in cell supernatant by Western blot analysis; conditions: dose 1-20 µM; in short: as §4
Mus musculus [10] = test: Antiinflammatory activity against LPS-induced sepsis C57BL/6 mouse model assessed as decrease in peritoneal fluid IL-1beta level at 100 mg/kg, ip administered as single dose prior to LPS challenge by ELISA; format: functional; conditions: C57BL/6, ip; in short: as §3
[11] = target: NACHT, LRR and PYD domains-containing protein 3 (Mus musculus) (UniProt Q8R4B8); test: Inhibition of NLRP3 inflammasome in LPS/nigericin-stimulated mouse J774.A1 cells assessed as effect on pro-caspase-1 expression level in cell lysates by Western blot analysis; format: subcellular; in short: as §4
Mus musculus [12] = test: Antiinflammatory activity against LPS-induced sepsis C57BL/6 mouse model assessed as decrease in serum IL-6 level at 100 mg/kg, ip administered as single dose prior to LPS challenge by ELISA; format: functional; conditions: C57BL/6, ip; in short: as §3
Mus musculus [13] = test: Antiinflammatory activity against LPS-induced sepsis C57BL/6 mouse model assessed as decrease in peritoneal fluid IL-6 level at 100 mg/kg, ip administered as single dose prior to LPS challenge by ELISA; format: functional; conditions: C57BL/6, ip; in short: as §3
Mus musculus [14] = test: Antiinflammatory activity against LPS-induced sepsis C57BL/6 mouse model assessed as decrease in serum IL-1beta level at 100 mg/kg, ip administered as single dose prior to LPS challenge by ELISA; format: functional; conditions: C57BL/6, ip; in short: as §3
[15] = target: NACHT, LRR and PYD domains-containing protein 3 (Mus musculus) (UniProt Q8R4B8); test: as §1; format: cell-based; conditions: time 2.0 hrs; in short: as §2
[16] = target: NACHT, LRR and PYD domains-containing protein 3 (Mus musculus) (UniProt Q8R4B8); test: Inhibition of NLRP3 inflammasome in LPS/nigericin-stimulated mouse J774.A1 cells assessed as effect on pro-IL-1beta expression level in cell lysates by Western blot analysis; format: subcellular; in short: as §4

| IC50 [1] [µM] | Compound | other results |
| --- | --- | --- |
| 26.7 | CCCCc1oc2ccc(S(N)(=O)=O)cc2c1C(=O)c1ccc(OCCCN(CCCC)CCCC)cc1 |  |
| 81.6 | CCCCc1oc2ccc(NS(=O)(=O)c3ccc(C(F)(F)F)cc3)cc2c1C(=O)c1ccc(OCCCN(CCCC)CCCC)cc1 |  |
|  | C=C(CC)C(=O)c1ccc(OCC(=O)O)c(Cl)c1Cl [ETHACRYNIC ACID] | IC50 [2]: 3 µM |
| 27.9 | CCCCc1oc2ccc(NS(=O)(=O)c3ccc(OC)cc3)cc2c1C(=O)c1ccc(OCCCN(CCCC)CCCC)cc1 |  |
| 16.1 | CCCCc1oc2ccc(NC(=O)Nc3ccc(Cl)cc3)cc2c1C(=O)c1ccc(OCCCN(CCCC)CCCC)cc1 |  |
| 7.65 | CCCCc1oc2ccc(NS(=O)(=O)NC(C)C)cc2c1C(=O)c1ccc(OCCCN(CCCC)CCCC)cc1 |  |
| 9.03 | CCCCc1oc2ccc(NC(=O)C(C)(C)C)cc2c1C(=O)c1ccc(OCCCN(CCCC)CCCC)cc1 |  |
| 10.7 | CCCCc1oc2ccc(NS(=O)(=O)c3ccccc3)cc2c1C(=O)c1ccc(OCCCN(CCCC)CCCC)cc1 |  |
| 25 | CCCCc1oc2ccc(NS(=O)(=O)c3ccc(C)cc3)cc2c1C(=O)c1ccc(OCCCN(CCCC)CCCC)cc1 |  |
| 33.4 | CCCCc1oc2ccc(NS(=O)(=O)c3cccnc3)cc2c1C(=O)c1ccc(OCCCN(CCCC)CCCC)cc1 |  |
| 12.7 | CCCCc1oc2ccc(NS(=O)(=O)c3ccc(F)cc3)cc2c1C(=O)c1ccc(OCCCN(CCCC)CCCC)cc1 |  |
| > 100 | CCCCc1oc2ccc(S(=O)(=O)NCCN(C)C)cc2c1C(=O)c1ccc(OCCCN(CCCC)CCCC)cc1 |  |
| > 100 | CCCCc1oc2ccc(S(=O)(=O)N(CCC)CCC)cc2c1C(=O)c1ccc(OCCCN(CCCC)CCCC)cc1 |  |
| 25 | CCCCc1oc2ccc(NC(=O)NC3CCCC3)cc2c1C(=O)c1ccc(OCCCN(CCCC)CCCC)cc1 |  |
| 22.2 | CCCCc1oc2ccc(S(=O)(=O)NC)cc2c1C(=O)c1ccc(OCCCN(CCCC)CCCC)cc1 |  |
|  | COc1ccc(Cl)cc1C(=O)NCCc1ccc(S(=O)(=O)NC(=O)NC2CCCCC2)cc1 [GLYBURIDE] | IC50 [3]: 12 µM |
| 83.8 | CCCCc1oc2ccc(S(=O)(=O)NOC)cc2c1C(=O)c1ccc(OCCCN(CCCC)CCCC)cc1 |  |
| 42.5 | CCCCc1oc2ccc(S(=O)(=O)NC(C)C)cc2c1C(=O)c1ccc(OCCCN(CCCC)CCCC)cc1 |  |
| > 100 | CCCCc1oc2ccc(N)cc2c1C(=O)c1ccc(OCCCN(CCCC)CCCC)cc1 |  |
| 71.2 | CCCCc1oc2ccc(NC(=O)Nc3ccc(C)cc3)cc2c1C(=O)c1ccc(OCCCN(CCCC)CCCC)cc1 |  |
| > 100 | CCCCc1oc2ccccc2c1C(=O)c1ccc(OCCCN(CCCC)CCCC)cc1 |  |

| IC50 [1] [µM] | Compound | other results |
| --- | --- | --- |
| 26.7 | C=CC(=O)Nc1ccc2oc(CCCC)c(C(=O)c3ccc(OCCCN(CCCC)CCCC)cc3)c2c1 |  |
| 6.77 | CCCCc1oc2ccc(NC(C)=O)cc2c1C(=O)c1ccc(OCCCN(CCCC)CCCC)cc1 |  |
|  | CC(O)CC(=O)O (stereo not drawn) [3-HYDROXYBUTYRIC ACID, (+/-)-] | IC50 [4]: 2000 µM |
| 74.8 | CCCCc1oc2ccc(NC(=O)NC3CCCCC3)cc2c1C(=O)c1ccc(OCCCN(CCCC)CCCC)cc1 |  |
| 19 | CCCCc1oc2ccc(NS(=O)(=O)CC)cc2c1C(=O)c1ccc(OCCCN(CCCC)CCCC)cc1 |  |
| 13.3 | CCCCc1oc2ccc(NC(=O)c3ccccc3)cc2c1C(=O)c1ccc(OCCCN(CCCC)CCCC)cc1 |  |
| 5.82 | CCCCC(=O)Nc1ccc2oc(CCCC)c(C(=O)c3ccc(OCCCN(CCCC)CCCC)cc3)c2c1 |  |
| 18.5 | CCCCc1oc2ccc(NC(=O)Nc3ccc(C#N)cc3)cc2c1C(=O)c1ccc(OCCCN(CCCC)CCCC)cc1 |  |
| 6.84 | CCCCc1oc2ccc(NS(C)(=O)=O)cc2c1C(=O)c1ccc(OCCCN(CCCC)CCCC)cc1 [DRONEDARONE] |  |
|  | COCCOC(=O)C1=C(C)NC(C)=C(C(=O)OC(C)C)C1c1cccc([N+](=O)[O-])c1 (stereo not given) | inhibition (Microglia): 48% |
| 13.4 | CCCCc1oc2ccc(NS(=O)(=O)N(C)C)cc2c1C(=O)c1ccc(OCCCN(CCCC)CCCC)cc1 |  |
| 25 | CCCCc1oc2ccc(NS(=O)(=O)C3CCCCC3)cc2c1C(=O)c1ccc(OCCCN(CCCC)CCCC)cc1 |  |
| 11.4 | CCCCc1oc2ccc(NS(=O)(=O)NC)cc2c1C(=O)c1ccc(OCCCN(CCCC)CCCC)cc1 |  |
| 25.3 | C=CS(=O)(=O)Nc1ccc2oc(CCCC)c(C(=O)c3ccc(OCCCN(CCCC)CCCC)cc3)c2c1 |  |
| 61.1 | CCCCc1oc2ccc(S(=O)(=O)N(C)C)cc2c1C(=O)c1ccc(OCCCN(CCCC)CCCC)cc1 |  |
| 3.85 | CCCCc1oc2ccc(NC(=O)C(C)C)cc2c1C(=O)c1ccc(OCCCN(CCCC)CCCC)cc1 | inhibition in vivo at 100 mg/kg (Mus musculus [5]): 18%; inhibition [6]: Dose-Dependent Effect; Activity (Mus musculus [7]): inactive; inhibition [8]: inactive; Activity (J774.A1): inactive; inhibition [9]: Dose-Dependent Effect; inhibition in vivo at 100 mg/kg (Mus musculus [10]): 22%; inhibition [11]: inactive; inhibition in vivo at 100 mg/kg (Mus musculus [12]): 0%; inhibition in vivo at 100 mg/kg (Mus musculus [13]): 2%; inhibition in vivo at 100 mg/kg (Mus musculus [14]): 42%; inhibition [15]: Dose-Dependent Effect; inhibition [16]: inactive |
| 24.5 | CCCCc1oc2ccc(NC(=O)Nc3ccc(OC)cc3)cc2c1C(=O)c1ccc(OCCCN(CCCC)CCCC)cc1 |  |
| 13.3 | CCCCc1oc2ccc(NC(=O)NC(C)C)cc2c1C(=O)c1ccc(OCCCN(CCCC)CCCC)cc1 |  |
| 45.5 | CCCCc1oc2ccc(NS(=O)(=O)C3CC3)cc2c1C(=O)c1ccc(OCCCN(CCCC)CCCC)cc1 |  |
| > 100 | CCCCc1oc2ccc(NC(=O)c3ccc(OC)cc3)cc2c1C(=O)c1ccc(OCCCN(CCCC)CCCC)cc1 |  |
| 19.2 | CCCCc1oc2ccc(NC(=O)NCCC)cc2c1C(=O)c1ccc(OCCCN(CCCC)CCCC)cc1 |  |
